Measured values taken from ChEMBL document CHEMBL6134764, “Synthesis and biological evaluation of novel D-ring fused steroidal N(2)-substituted-1,2,3-triazoles” (RSC Med Chem, 2025).
Active and inactive are the calls of the source. The calls are words filed in the database; no cut-off is given here.

How the values were obtained:
[1] = biological target: T1, Aldo-keto reductase family 1 member C4 (Homo sapiens) (UniProt P17516); test: Inhibition of N-terminal his-tagged recombinant human AKR1C4 assessed as NADPH consumption using 9,10-phenanthrenequinone as substrate at 33 uM by fluorescence spectroscopic analysis relative to control
T1 sequence (whole entry): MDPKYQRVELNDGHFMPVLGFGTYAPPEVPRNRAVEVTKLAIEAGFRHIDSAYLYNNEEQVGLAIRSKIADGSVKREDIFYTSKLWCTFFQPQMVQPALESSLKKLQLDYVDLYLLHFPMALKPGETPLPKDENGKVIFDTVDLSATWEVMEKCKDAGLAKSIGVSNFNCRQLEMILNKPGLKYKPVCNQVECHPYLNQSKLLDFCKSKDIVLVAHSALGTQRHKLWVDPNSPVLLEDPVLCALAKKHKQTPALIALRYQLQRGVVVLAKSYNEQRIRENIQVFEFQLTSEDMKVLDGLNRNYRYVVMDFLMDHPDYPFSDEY
Summary of the method: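 N-His-tagged human AKR1C4 from E. coli BL21(DE3), purified by Ni-affinity and size exclusion. Enzyme at 160 μg/mL with 17 μM 9,10-phenanthrenequinone and 250 μM NADPH in 100 mM potassium phosphate pH 6.0, 37 °C, duplicate. Compound at 33 μM final. NADPH fluorescence (ex 340/em 460 nm) read every 30 s for 10 min; inhibition from linear slope vs uninhibited enzyme (100%).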

[2] = biological target: T2, Estrogen receptor (Homo sapiens) (UniProt P03372); test: Binding affinity to human recombinant ERalpha ligand binding domain extracted from saccharomyces cerevisiae coexpressing yellow fluorescent protein assessed as relative binding affinity at 10 uM incubated for 14 to 16 hrs by fluorimetry based fluorescence microscopic analysis; settings: time 14-16 hrs
T2 sequence (whole entry): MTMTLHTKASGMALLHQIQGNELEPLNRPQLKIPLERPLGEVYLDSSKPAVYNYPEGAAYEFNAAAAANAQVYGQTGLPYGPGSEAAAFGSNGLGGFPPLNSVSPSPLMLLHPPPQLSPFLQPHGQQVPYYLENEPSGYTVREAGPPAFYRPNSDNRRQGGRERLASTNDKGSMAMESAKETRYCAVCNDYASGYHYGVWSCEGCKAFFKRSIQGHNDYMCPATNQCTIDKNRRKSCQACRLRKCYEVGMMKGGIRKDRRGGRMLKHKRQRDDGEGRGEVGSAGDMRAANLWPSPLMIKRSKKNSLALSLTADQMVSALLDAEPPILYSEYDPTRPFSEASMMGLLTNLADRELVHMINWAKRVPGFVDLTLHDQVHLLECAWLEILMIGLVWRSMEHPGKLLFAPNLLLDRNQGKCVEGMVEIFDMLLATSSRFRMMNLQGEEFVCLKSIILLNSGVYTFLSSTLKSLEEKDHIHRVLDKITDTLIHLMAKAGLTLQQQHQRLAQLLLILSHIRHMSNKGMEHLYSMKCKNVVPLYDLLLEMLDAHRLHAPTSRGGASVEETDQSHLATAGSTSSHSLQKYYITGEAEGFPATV
Summary of the method: (§1)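 S. cerevisiae FY250 carrying receptor LBD–EYFP fusions (human ERα, ERβ, AR; rat GR); raffinose drop-out medium, grown to OD600 ~0.6, fusion induced with 2% galactose. Compounds 10 μM (ER, AR) or 100 μM (GR), 14–16 h, 25 °C, dark; DMSO solvent control. Fluorescence at ex/em 485/538 nm, triplicate; fold change vs DMSO (normalized to 1).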

[3] = biological target: T3, Androgen receptor (Homo sapiens) (UniProt P10275); test: Binding affinity to human recombinant androgen receptor ligand binding domain extracted from saccharomyces cerevisiae coexpressing yellow fluorescent protein assessed as relative binding affinity at 10 uM incubated for 14 to 16 hrs by fluorimetry based fluorescence microscopic analysis; settings: time 14-16 hrs; summary of the method: as §1
T3 sequence (whole entry): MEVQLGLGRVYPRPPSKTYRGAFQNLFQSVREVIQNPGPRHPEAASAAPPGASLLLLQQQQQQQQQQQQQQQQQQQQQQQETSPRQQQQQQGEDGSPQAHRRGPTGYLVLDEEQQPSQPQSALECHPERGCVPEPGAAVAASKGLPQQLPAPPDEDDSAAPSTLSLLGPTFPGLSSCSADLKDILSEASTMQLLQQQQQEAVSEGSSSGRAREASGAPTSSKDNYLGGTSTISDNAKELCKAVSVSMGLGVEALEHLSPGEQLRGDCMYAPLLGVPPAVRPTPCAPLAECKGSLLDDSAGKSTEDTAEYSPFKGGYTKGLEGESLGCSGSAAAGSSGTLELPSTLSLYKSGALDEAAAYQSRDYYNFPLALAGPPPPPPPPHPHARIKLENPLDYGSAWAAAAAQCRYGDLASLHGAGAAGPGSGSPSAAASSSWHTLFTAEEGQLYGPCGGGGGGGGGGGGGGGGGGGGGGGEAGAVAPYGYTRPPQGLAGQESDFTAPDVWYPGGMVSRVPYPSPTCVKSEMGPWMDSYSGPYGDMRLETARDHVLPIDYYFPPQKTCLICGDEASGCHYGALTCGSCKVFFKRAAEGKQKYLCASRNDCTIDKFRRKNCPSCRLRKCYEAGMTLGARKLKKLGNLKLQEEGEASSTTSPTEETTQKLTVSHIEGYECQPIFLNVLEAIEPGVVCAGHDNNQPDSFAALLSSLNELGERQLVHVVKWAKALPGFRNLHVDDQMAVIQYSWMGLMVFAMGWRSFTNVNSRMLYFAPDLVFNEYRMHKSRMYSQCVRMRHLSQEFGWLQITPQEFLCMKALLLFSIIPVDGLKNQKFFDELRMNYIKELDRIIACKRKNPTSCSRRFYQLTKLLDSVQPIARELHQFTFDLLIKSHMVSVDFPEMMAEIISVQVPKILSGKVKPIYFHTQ

[4] = biological target: Estrogen receptor beta (Homo sapiens) (UniProt Q92731); test: Binding affinity to human recombinant ERbeta ligand binding domain extracted from saccharomyces cerevisiae coexpressing yellow fluorescent protein assessed as relative binding affinity at 10 uM incubated for 14 to 16 hrs by fluorimetry based fluorescence microscopic analysis; settings: time 14-16 hrs; summary of the method: as §1
Sequence of Estrogen receptor beta (Homo sapiens) (Q92731 whole entry, the tested form may be a part): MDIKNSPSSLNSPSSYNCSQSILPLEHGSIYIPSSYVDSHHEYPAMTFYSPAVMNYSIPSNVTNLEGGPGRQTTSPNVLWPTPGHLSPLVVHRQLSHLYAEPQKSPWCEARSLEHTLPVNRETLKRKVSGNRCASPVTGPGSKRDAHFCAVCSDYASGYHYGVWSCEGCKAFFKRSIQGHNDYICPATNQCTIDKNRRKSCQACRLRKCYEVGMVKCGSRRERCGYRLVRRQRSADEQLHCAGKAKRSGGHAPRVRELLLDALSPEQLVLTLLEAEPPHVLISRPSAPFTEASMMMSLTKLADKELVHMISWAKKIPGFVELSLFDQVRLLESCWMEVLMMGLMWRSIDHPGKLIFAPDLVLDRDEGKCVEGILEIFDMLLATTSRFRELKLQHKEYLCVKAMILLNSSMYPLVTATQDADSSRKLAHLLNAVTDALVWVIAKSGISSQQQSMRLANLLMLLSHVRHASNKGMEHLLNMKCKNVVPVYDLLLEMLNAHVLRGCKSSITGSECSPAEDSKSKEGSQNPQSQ

[5] = test system: MDA-MB-231; test: Cytotoxicity against human MDA-MB-231 cells assessed as reduction in cell viability incubated for 72 hrs by resazurin assay; settings: MDA-MB-231, 72 h
[6] = test system: MCF7; test: Cytotoxicity against human MCF7 cells assessed as reduction in cell viability incubated for 72 hrs by resazurin assay; settings: MCF7, 72 h
[7] = test system: Huh-7; test: Cytotoxicity against human Huh-7 cells assessed as reduction in cell viability incubated for 72 hrs by resazurin assay; settings: Huh-7, 72 h
[8] = Toxicity in human hTERT-BJ cells assessed as reduction in cell viability at 0.01 to 100 uM incubated for 72 hrs by resazurin assay; format: cell-based; settings: dose 0.01-100 µM
Summary of the method: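 hTERT-immortalized BJ-5ta foreskin fibroblasts grown in high-glucose DMEM with 20% Medium 199 and 10% FBS. Exposed to 0.01–100 μM for 72 h, then 0.01 mg/mL resazurin for 2 h, fluorescence at 584 nm; n = 3; one-way ANOVA with Dunnett's test vs control.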

[9] = test system: HCT-116; test: Cytotoxicity against human HCT-116 cells assessed as reduction in cell viability incubated for 72 hrs by resazurin assay; settings: HCT-116, 72 h

SMILES | inhibition [1] [%] | Activity [2] | Activity [3] | Activity [4] | IC50 [5] [µM] | IC50 [6] [µM] | IC50 [7] [µM] | Activity [8] | IC50 [9] [µM]
CC(=O)O[C@H]1CC[C@@]2(C)C(=CC[C@@H]3[C@@H]2CC[C@]2(C)c4nn(C(C)=O)nc4C[C@@H]32)C1 | 8.32 | inactive | inactive | Active |  |  |  |  | 
C[C@]12CC[C@H](O)CC1=CC[C@@H]1[C@@H]2CC[C@]2(C)c3nn(CCN)nc3C[C@@H]12 | 2.29 | inactive | inactive |  | 22.3 | 22.3 | 22.3 | Toxic | 22.3
CC(C)Cc1ccc(C(C)C(=O)O)cc1 (configuration not stated) | 43.9 |  |  |  |  |  |  |  | 
C[C@]12CC[C@H](O)CC1=CC[C@@H]1[C@@H]2CC[C@]2(C)c3nn(Cc4ccccc4)nc3C[C@@H]12 | 0 | inactive | inactive |  |  |  |  |  | 
CCCCn1nc2c(n1)[C@@]1(C)CC[C@H]3[C@@H](CC=C4C[C@@H](O)CC[C@@]43C)[C@@H]1C2 | 0 | inactive | inactive |  |  |  |  |  | 

Now from value to compound, other results behind:

inhibition [1] [%] | Activity [2] | Activity [3] | Activity [4] | SMILES | IC50 [5] [µM] | IC50 [6] [µM] | IC50 [7] [µM] | Activity [8] | IC50 [9] [µM]
0 | inactive | inactive |  | CCn1nc2c(n1)[C@@]1(C)CC[C@@H]3c4ccc(OCc5ccccc5)cc4CC[C@H]3[C@@H]1C2 |  |  |  |  | 
0 | inactive | inactive |  | CCOC(=O)Cn1nc2c(n1)[C@@]1(C)CC[C@H]3[C@@H](CC=C4C[C@@H](O)CC[C@@]43C)[C@@H]1C2 |  |  |  |  | 
0 | inactive | inactive |  | CCCCCCCCn1nc2c(n1)[C@@]1(C)CC[C@@H]3c4ccc(OCc5ccccc5)cc4CC[C@H]3[C@@H]1C2 |  |  |  |  | 
0 | inactive | inactive |  | Cn1nc2c(n1)[C@@]1(C)CC[C@@H]3c4ccc(OCc5ccccc5)cc4CC[C@H]3[C@@H]1C2 |  |  |  |  | 
2.81 | inactive | inactive |  | CCn1nc2c(n1)[C@@]1(C)CC[C@H]3[C@@H](CC=C4C[C@@H](O)CC[C@@]43C)[C@@H]1C2 |  |  |  |  | 
0 | inactive | inactive | Active | Cn1nc2c(n1)[C@@]1(C)CC[C@H]3[C@@H](CC=C4C[C@@H](O)CC[C@@]43C)[C@@H]1C2 |  |  |  |  | 
0 | inactive | inactive | Active | C[C@]12CC[C@@H]3c4ccc(OCc5ccccc5)cc4CC[C@H]3[C@@H]1Cc1nn(Cc3ccccc3)nc12 |  |  |  |  | 
